# Assay results as given in ChEMBL document CHEMBL1146338, “Synthesis and antioxidant activity evaluation of new 7-aryl or 7-heteroarylamino-2,3-dimethylbenzo[b]thiophenes obtained by Buchwald-Hartwig C-N cross-coupling” (Bioorg Med Chem, 2007).
# Columns and labels:
# [1] = tested on: Radical scavenging activity; test: Antioxidant activity assessed as DPPH radical scavenging activity at 0.250 g/L; type: functional
# Summary of the method: (§1)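 Compound in methanol (0.3 mL, various concentrations) mixed with methanolic DPPH ([…] stock, 2.7 mL), shaken and held 60 min in the dark. Absorbance read at 517 nm. %RSA = [(ADPPH − AS)/ADPPH] × 100. Means of three independent samples. EC50 (50% scavenging) taken from the plot of %RSA against concentration; BHA and BHT as standards.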
# [2] = Antioxidant activity assessed as inhibition of lipid peroxidation at 0.125 g/L after 2 hrs by beta carotene bleaching method; type: functional
# Summary of the method: (§2)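 β-Carotene linoleate emulsion (β-carotene dissolved in chloroform) incubated with compound at 50 C in a water bath. A470 read at time zero, then every 20 min until the control lost colour; a blank without β-carotene was subtracted. Activity = (β-carotene after 2 h / initial β-carotene) × 100. Triplicate means; EC50 taken from the activity % versus concentration plot.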
# [3] = tested on: Radical scavenging activity; test: Antioxidant activity assessed as DPPH radical scavenging activity at 0.0312 g/L; type: functional; summary of the method: as §1
# [4] = Antioxidant activity assessed as reduction of ferric cyanide complex by reducing power assay; type: functional
# Summary of the method: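 Oyaizu method: methanolic compound at various concentrations mixed with sodium phosphate buffer (200 mmol/L, pH 6.6) and 1% potassium ferricyanide, held 20 min at 50 C. 10% TCA added, then centrifuged. Supernatant diluted with water, 0.1% FeCl3 added, A700 read. Triplicate means; EC50 = concentration giving absorbance 0.5, from the A700 versus concentration plot. Standards: BHA, BHT, ascorbic acid.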
# [5] = Antioxidant activity assessed as inhibition of lipid peroxidation at 0.0312 g/L after 2 hrs by beta carotene bleaching method; type: functional; summary of the method: as §2
# [6] = tested on: Radical scavenging activity; test: Antioxidant activity assessed as DPPH radical scavenging activity at 0.0625 g/L; type: functional; summary of the method: as §1
# Erythrocyte [7] = test: Inhibition of AAPH-induced ram erythrocyte hemolysis; type: functional, cell-based; conditions: Ovis aries
# Summary of the method: (§3)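 Erythrocytes from a male ram (churra galega transmontana) washed three times in 10 mM PBS pH 7.4. A 20% suspension combined with 200 mM AAPH in PBS and methanolic compound at different concentrations, shaken gently 3 h at 37 C. Diluted with PBS, centrifuged, supernatant A540 read. % inhibition set against the AAPH control without compound. Triplicate means; EC50 from the plot; L-ascorbic acid as standard.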
# [8] = Antioxidant activity assessed as inhibition of lipid peroxidation at 0.0156 g/L after 2 hrs by beta carotene bleaching method; type: functional; summary of the method: as §2
# [9] = Antioxidant activity assessed as inhibition of lipid peroxidation at 0.0625 g/L after 2 hrs by beta carotene bleaching method; type: functional; summary of the method: as §2
# [10] = tested on: Radical scavenging activity; test: Antioxidant activity assessed as DPPH radical scavenging activity at 0.125 g/L; type: functional; summary of the method: as §1
# [11] = Antioxidant activity assessed as inhibition of lipid peroxidation after 2 hrs by beta carotene bleaching method; type: functional; summary of the method: as §2
# Erythrocyte [12] = test: Inhibition of AAPH-induced ram erythrocyte hemolysis at 0.0625 g/L; type: functional; conditions: Ovis aries; summary of the method: as §3
# Erythrocyte [13] = test: Inhibition of AAPH-induced ram erythrocyte hemolysis at 0.125 g/L; type: functional; conditions: Ovis aries; summary of the method: as §3
# [14] = tested on: Radical scavenging activity; test: Antioxidant activity assessed as DPPH radical scavenging activity at 0.0156 g/L; type: functional; summary of the method: as §1
# Erythrocyte [15] = test: Inhibition of AAPH-induced ram erythrocyte hemolysis at 0.0312 g/L; type: functional; conditions: Ovis aries; summary of the method: as §3
# Erythrocyte [16] = test: Inhibition of AAPH-induced ram erythrocyte hemolysis at 0.0156 g/L; type: functional; conditions: Ovis aries; summary of the method: as §3
# [17] = Antioxidant activity assessed as inhibition of lipid peroxidation at 0.250 g/L after 2 hrs by beta carotene bleaching method; type: functional; summary of the method: as §2
# [18] = tested on: Radical scavenging activity; test: Antioxidant activity assessed as DPPH radical scavenging activity; type: functional; summary of the method: as §1
# Erythrocyte [19] = test: Inhibition of AAPH-induced ram erythrocyte hemolysis at 0.250 g/L; type: functional; conditions: Ovis aries; summary of the method: as §3
# Erythrocyte [20] = test: Inhibition of AAPH-induced ram erythrocyte hemolysis at 1 g/L; type: functional; conditions: Ovis aries; summary of the method: as §3
# [21] = Antioxidant activity assessed as inhibition of lipid peroxidation at 2 g/L after 2 hrs by beta carotene bleaching method; type: functional; summary of the method: as §2
SMILES,EC50 [4] [g/L],EC50 [11] [g/L],EC50 [18] [g/L],Activity [1] [%],inhibition [2] [%],Activity [3] [%],inhibition [5] [%],Activity [6] [%],EC50 (Erythrocyte [7]) [µg/mL],inhibition [8] [%],inhibition [9] [%],Activity [10] [%],inhibition at 62.5 µg/mL (Erythrocyte [12]) [%],inhibition at 125 µg/mL (Erythrocyte [13]) [%],Activity [14] [%],inhibition at 31.2 µg/mL (Erythrocyte [15]) [%],inhibition at 15.6 µg/mL (Erythrocyte [16]) [%],inhibition [17] [%],inhibition at 250 µg/mL (Erythrocyte [19]) [%],also measured
Cc1sc2c(Nc3ccccn3)cccc2c1C,> 0.25,> 0.25,> 0.25,9,45.9,2.6,42.9,4.9,51.4,40.7,45.8,8.8,53,64.6,0.4,44.5,38.4,47.2,69.5,
Cc1sc2c(Nc3cccnc3)cccc2c1C,> 0.25,0.0173,> 0.25,15.5,76.1,2.8,65.4,5.5,24.1,48.1,70.9,9,66.9,69.3,2.5,56.8,41.8,86.2,74.1,
O=C1O[C@H]([C@@H](O)CO)C(O)=C1O [ASCORBIC ACID],,,,,,,,,,,,,,,,,,,,inhibition at 1000 µg/mL (Erythrocyte [20]): 94.6%
COc1ccc(Nc2cccc3c(C)c(C)sc23)cc1OC,0.0227,0.00873,0.0173,94.7,100,72.4,91.4,86.9,18.9,89.3,100,92.1,61.2,62.1,47.3,58.3,47.8,100,62.9,
CC(C)(C)c1cc(O)ccc1O,,,,,,,,,,,,,,,,,,,,inhibition [21]: 82.2%

# More lines, main results first:
EC50 [4] [g/L],EC50 [11] [g/L],EC50 [18] [g/L],SMILES,Activity [1] [%],inhibition [2] [%],Activity [3] [%],inhibition [5] [%],Activity [6] [%],EC50 (Erythrocyte [7]) [µg/mL],inhibition [8] [%],inhibition [9] [%],Activity [10] [%],inhibition at 62.5 µg/mL (Erythrocyte [12]) [%],inhibition at 125 µg/mL (Erythrocyte [13]) [%],Activity [14] [%],inhibition at 31.2 µg/mL (Erythrocyte [15]) [%],inhibition at 15.6 µg/mL (Erythrocyte [16]) [%],inhibition [17] [%],inhibition at 250 µg/mL (Erythrocyte [19]) [%],also measured
0.0216,0.00845,0.014,COc1ccc(Nc2cccc3c(C)c(C)sc23)cc1,93.3,100,85.8,96.8,88.4,21.4,92.3,99.7,91.1,65.1,65.9,55.8,61.2,43.4,100,66.7,
> 0.25,0.016,> 0.25,Cc1sc2c(Nc3ccc(C#N)cc3)cccc2c1C,3.1,71,0,67.3,0,18,49.6,69,0.5,62.1,62.6,0,59.4,48.3,79.6,66.4,
0.0987,0.0137,> 0.25,COc1cccc(Nc2cccc3c(C)c(C)sc23)c1,28.4,82.6,13.4,62.9,13.5,44.2,56.8,68.9,22.2,58,63.1,7.9,44.3,40.3,84.8,66.7,
